{"data": "Results pooled from the literature", "effect on": "cell growth or viability", "note": "Compare with care: the assays were run in different laboratories."}
{"Compound": "COc1cc([C@@H]2c3cc4c(cc3[C@H](O)[C@H]3COC(=O)[C@H]23)OCO4)cc(OC)c1OC", "cell line": "MP41", "assay": "ATP luminescence", "conditions": "72 h", "IC50": "6.49 nM"}
{"Compound": "C[C@H]1[C@H](C)CC[C@]2(C)CC[C@]3(C)C(=CC(=O)[C@@H]4[C@@]5(C)CC[C@@H](O)[C@](C)(C(=O)NCc6cn(-c7cccc(C(F)(F)F)c7)nn6)[C@@H]5CC[C@]43C)[C@H]12", "cell line": "HDF", "assay": "MTT", "conditions": "24 h", "IC50": "116000 nM"}
{"Compound": "COc1cc(C(=O)c2nc(-c3ccsc3)c[nH]2)cc(OC)c1OC", "cell line": "M14", "assay": "MTS", "conditions": "72 h", "IC50": "48.5 nM"}
{"Compound": "FC(F)(F)c1cc(OCc2cc(-c3ccc(Cl)cc3Cl)no2)c2ccccc2n1", "cell line": "HL-60", "assay": "MTS", "conditions": "72 h", "IC50": "> 100000 nM"}
{"Compound": "Cc1ccc(C(C)C)c(OC2=C(Cl)C(=O)c3ccccc3C2=O)c1", "cell line": "SK-BR-3", "assay": "MTT", "conditions": "24 h", "IC50": "> 60 µg/mL"}
{"Compound": "O=c1cc(OCc2cc(-c3ccc(Cl)cc3Cl)no2)c2ccccc2o1", "cell line": "HL-60", "assay": "MTS", "conditions": "72 h", "IC50": "> 100000 nM"}
{"Compound": "Cc1noc2c1-c1ccc(-c3cnn(C)c3)cc1C(c1ccc(Cl)cc1)=N[C@H]2CC(N)=O", "cell line": "MP41", "assay": "ATP luminescence", "conditions": "72 h", "IC50": "376 nM"}
{"Compound": "COc1cc(C(=O)c2nc(-c3cccc4[nH]ccc34)cs2)cc(OC)c1OC", "cell line": "M14", "assay": "MTS", "conditions": "72 h", "IC50": "4.5 nM"}
{"Compound": "O=[N+]([O-])c1ccc(Sc2cccc[n+]2[O-])c2nonc12", "cell line": "MP41", "assay": "ATP luminescence", "conditions": "72 h", "IC50": "2590 nM"}
{"Compound": "COc1cccc2c1C(=O)c1c(O)c3c(c(O)c1C2=O)C[C@@](O)(C(=O)CO)C[C@@H]3O[C@H]1C[C@H](N)[C@H](O)[C@H](C)O1", "cell line": "CHO-K1", "assay": "ATP luminescence", "conditions": "72 h", "IC50": "340 nM"}
{"Compound": "Cc1sc2c(c1C)C(c1ccc(Cl)cc1)=N[C@@H](CC(=O)NCCCCNC(=O)COc1cccc3c1C(=O)N(C1CCC(=O)NC1=O)C3=O)c1nnc(C)n1-2 (stereo partly drawn)", "cell line": "SK-BR-3", "assay": "CCK-8", "conditions": "72 h", "IC50": "> 10000 nM"}
{"Compound": "COc1ccc(-c2ccc3c(N4CCOC[C@@H]4C)nc(N4CCOC[C@@H]4C)nc3n2)cc1COC(=O)CCOCCOCCOCCONC(=O)c1ccc(F)c(F)c1Nc1ccc(I)cc1F", "cell line": "D54", "assay": "WST-1", "conditions": "72 h", "IC50": "327 nM"}
{"Compound": "COc1cc(C(=O)c2nc(-c3cccc4[nH]ccc34)c(C)[nH]2)cc(OC)c1OC", "cell line": "M14", "assay": "MTS", "conditions": "72 h", "IC50": "17.2 nM"}
{"Compound": "COc1cc([C@@H]2c3cc4c(cc3[C@@H](O[C@@H]3O[C@@H]5CO[C@@H](C)O[C@H]5[C@H](O)[C@H]3O)[C@H]3COC(=O)[C@H]23)OCO4)cc(OC)c1O", "cell line": "HL-60", "assay": "MTS", "conditions": "72 h", "IC50": "30 nM"}
{"Compound": "CCCNC(=S)N/N=C/c1cccc2cc3ccccc3nc12", "cell line": "SK-BR-3", "assay": "MTT", "conditions": "48 h", "IC50": "> 50000 nM"}
{"Compound": "O=C(NO)c1ccc(Cn2cnc3c(Nc4ccc(Br)cc4F)ncnc32)cc1", "cell line": "U-266", "assay": "MTT", "conditions": "72 h", "IC50": "750 nM"}
{"Compound": "O=c1cc(OCc2cc(-c3ccccn3)no2)c2ccccc2o1", "cell line": "HL-60", "assay": "MTS", "conditions": "72 h", "IC50": "> 100000 nM"}
{"Compound": "CNC(=S)N/N=C/c1cccc2cc3ccccc3nc12", "cell line": "SK-BR-3", "assay": "MTT", "conditions": "48 h", "IC50": "41800 nM"}
{"Compound": "C[C@H]1[C@H](C)CC[C@]2(C)CC[C@]3(C)C(=CC(=O)[C@@H]4[C@@]5(C)CC[C@@H](O)[C@](C)(C(=O)NCc6cn(-c7ccc(F)cc7)nn6)[C@@H]5CC[C@]43C)[C@H]12", "cell line": "HDF", "assay": "MTT", "conditions": "24 h", "IC50": "108000 nM"}
{"Compound": "C/C(=N/NC(=O)c1cn(-c2ccccc2)nc1-c1ccc(C)cc1)c1c(O)cc(C)oc1=O", "cell line": "Vero", "assay": "MTT", "conditions": "48 h", "IC50": "216000 nM"}
{"Compound": "CC(C)C[C@H](NC(=O)[C@H](Cc1ccccc1)NC(=O)c1cnccn1)B(O)O", "cell line": "MP41", "assay": "ATP luminescence", "conditions": "72 h", "IC50": "4.34 nM"}
{"Compound": "COc1cccc(NC(=S)N/N=C/c2cccc3cc4ccccc4nc23)c1", "cell line": "SK-BR-3", "assay": "MTT", "conditions": "48 h", "IC50": "> 50000 nM"}
{"Compound": "CC1CCC(C(C)C)C(OC2=C(Cl)C(=O)c3ccccc3C2=O)C1 (stereo not drawn)", "cell line": "SK-BR-3", "assay": "MTT", "conditions": "24 h", "IC50": "4 µg/mL"}
{"Compound": "O=[N+]([O-])c1ccc(NC(=S)N/N=C/c2cccc3cc4ccccc4nc23)cc1", "cell line": "SK-BR-3", "assay": "MTT", "conditions": "48 h", "IC50": "> 50000 nM"}
{"Compound": "COc1ccc(Nc2ncnc3c2ncn3Cc2ccc(C(=O)NO)cc2)cc1", "cell line": "U-266", "assay": "MTT", "conditions": "72 h", "IC50": "1110 nM"}
{"Compound": "c1ccc(Oc2ccc(Nc3c4c(nc5ccccc35)CCC4)cc2)cc1", "cell line": "RAW264.7", "assay": "resazurin", "conditions": "72 h", "IC50": "40800 nM"}
{"Compound": "Nc1ccccc1NC(=O)c1ccc(Cn2cnc3c(Nc4ccc(Cl)cc4)ncnc32)cc1", "cell line": "HL-60", "assay": "MTT", "conditions": "72 h", "IC50": "1110 nM"}
{"Compound": "COc1cc(C(=O)c2nc(-c3cccc4[nH]ccc34)c[nH]2)cc2c1OCO2", "cell line": "M14", "assay": "MTS", "conditions": "72 h", "IC50": "3.6 nM"}
{"Compound": "Cc1[nH]c2ccccc2c1CCNCc1ccc(/C=C/C(=O)NO)cc1", "cell line": "MP41", "assay": "ATP luminescence", "conditions": "72 h", "IC50": "14.3 nM"}
{"Compound": "COc1cc(C(=O)c2nc(-c3cccc4c3CCN4)c[nH]2)cc(OC)c1OC", "cell line": "M14", "assay": "MTS", "conditions": "72 h", "IC50": "43.4 nM"}
{"Compound": "COc1nnc2ccc(N3CCC(c4ccc(OCCN5CCN(C)C(=O)[C@H]5C)cc4)CC3)nn12", "cell line": "MP41", "assay": "ATP luminescence", "conditions": "72 h", "IC50": "90.4 nM"}
{"Compound": "C/C(=N/NC(=O)c1cn(-c2ccccc2)nc1-c1ccc(Br)cc1)c1c(O)cc(C)oc1=O", "cell line": "Vero", "assay": "MTT", "conditions": "48 h", "IC50": "192000 nM"}
{"Compound": "COc1cc(C(=O)c2nc(-c3ccc4cc[nH]c4c3)c[nH]2)cc(OC)c1OC", "cell line": "M14", "assay": "MTS", "conditions": "72 h", "IC50": "14.3 nM"}
{"Compound": "O=C(NO)c1ccc(Cn2cnc3c(Nc4ccc(F)c(Cl)c4)ncnc32)cc1", "cell line": "U-266", "assay": "MTT", "conditions": "72 h", "IC50": "1460 nM"}
{"Compound": "C[C@H]1[C@H](C)CC[C@]2(C)CC[C@]3(C)C(=CC(=O)[C@@H]4[C@@]5(C)CC[C@@H](O)[C@](C)(C(=O)NCc6cn(-c7cccc(Br)c7)nn6)[C@@H]5CC[C@]43C)[C@H]12", "cell line": "HDF", "assay": "MTT", "conditions": "24 h", "IC50": "121000 nM"}
{"Compound": "N/C(=N\\O)c1ccc(-c2cc(CNc3cccc4cccnc34)on2)cc1", "cell line": "HL-60", "assay": "MTS", "conditions": "72 h", "IC50": "2800 nM"}
{"Compound": "CO[C@H]1[C@H](O[C@H]([C@H]2O[C@@H](n3ccc(=O)[nH]c3=O)[C@H](O)[C@@H]2O)[C@H](NCCCNC(=O)[C@@H](NC(=O)[C@@H](NC(=O)N[C@H](C(=O)O)C(C)C)[C@@H]2CCN=C(N)N2)[C@@H](OC(=O)CCCCCCCCCCCCN(O)C(=N)N)C(C)C)C(=O)O)O[C@H](CN)[C@H]1O", "cell line": "SK-BR-3", "assay": "WST-1", "IC50": "590 nM"}
{"Compound": "C[C@H]1[C@H](C)CC[C@]2(C)CC[C@]3(C)C(=CC(=O)[C@@H]4[C@@]5(C)CC[C@@H](O)[C@](C)(C(=O)NCc6cn(-c7ccccc7)nn6)[C@@H]5CC[C@]43C)[C@H]12", "cell line": "HDF", "assay": "MTT", "conditions": "24 h", "IC50": "181000 nM"}
{"Compound": "CC(=O)O[C@H]1C(=O)[C@@]2(C)[C@H]([C@H](OC(=O)c3ccccc3)[C@]3(O)C[C@H](OC(=O)[C@H](O)[C@@H](NC(=O)c4ccccc4)c4ccccc4)C(C)=C1C3(C)C)[C@]1(OC(C)=O)CO[C@@H]1C[C@@H]2O", "cell line": "M14", "assay": "MTS", "conditions": "72 h", "IC50": "0.2 nM"}
